B1: Osa-1-4 twister ribozyme (parent)
chain: CCGCCUAACACUGCCAAUGCCGGUCCCAAGCCCGGAUAAAAGUGGAGGGGGCGG

Variants of: B1
Experiment: self-cleavage, relative activity (ratio to wild type); higher = more cleavage; co-transcriptional
Method in brief: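 Values are relative activity: the fraction cleaved, normalised to wild type. A doped DNA template for a 54-nucleotide twister ribozyme from Oryza sativa had 97 % wild-type base and 1 % of each other base at the 48 positions downstream of the cleavage site. The RNA was transcribed in vitro for 2 h at 37 °C so that it could cleave itself co-transcriptionally, then sequenced deeply, with cleavage status scored from the presence or absence of upstream sequence in reads.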
Work on G44C G51A yielded a self-cleavage of 0.67. Variant G44C G51C has a self-cleavage of 0.07. With G44C G51U the self-cleavage was 0.16. Work on G44C U43C yielded a self-cleavage of 0.73. Work on G44C U43G yielded a self-cleavage of 0.07. Variant G44C U43A has a self-cleavage of 0.74. Work on G42U G51U yielded a self-cleavage of 0.07. Work on G42U G51C yielded a self-cleavage of 0.04. G42U G51A showed a self-cleavage of 0.1. G42C G47A showed a self-cleavage of 0.06. For G42C G47U, the self-cleavage was 0.06. G42C G47C gave a self-cleavage of 0.06. A41U G51C showed a self-cleavage of 0.1. Variant A41U G51U has a self-cleavage of 0.26. For A41U G51A, the self-cleavage was 0.59. For A41U G54A, the self-cleavage was 0.98. Variant A41U G54C has a self-cleavage of 0.93. For A41U G54U, the self-cleavage was 0.99. Work on G44A G47U yielded a self-cleavage of 0.12. G44A G47C showed a self-cleavage of 0.09. In the case of G44A G47A, the self-cleavage is reported as 0.13. Variant G42C G50A has a self-cleavage of 0.14. For G42C G50C, the self-cleavage was 0.15. G42C G50U gave a self-cleavage of 0.32. For G42A U37A, the self-cleavage was 0.51. In the case of G42A U37C, the self-cleavage is reported as 0.88. G42A U37G showed a self-cleavage of 0.89. With G45A G49U the self-cleavage was 0.04. With G45A G49C the self-cleavage was 0.05. G45A G49A showed a self-cleavage of 0.05. Work on G44A U12C yielded a self-cleavage of 0.68. G44A U12G gave a self-cleavage of 0.28. G44A U12A showed a self-cleavage of 0.65. For G42A U24A, the self-cleavage was 0.05. G42A U24G showed a self-cleavage of 0.03. G42A U24C gave a self-cleavage of 0.06. In the case of G44U U37C, the self-cleavage is reported as 0.99. Work on G44U U37A yielded a self-cleavage of 0.66. G44U U37G showed a self-cleavage of 0.95. For G42C G45A, the self-cleavage was 0.06. For G42C G45U, the self-cleavage was 0.05. G42C G45C showed a self-cleavage of 0.06. With U43C the self-cleavage was 0.64. U43G gave a self-cleavage of 0.67. U43A gave a self-cleavage of 0.93. Variant G42C G53A has a self-cleavage of 0.14. For G42C G53C, the self-cleavage was 0.07. G42C G53U gave a self-cleavage of 0.08. G45A U24C gave a self-cleavage of 0.05. Work on G45A U24G yielded a self-cleavage of 0.02. In the case of G45A U24A, the self-cleavage is reported as 0.03. Work on G42A G53A yielded a self-cleavage of 0.58. Work on G42A G53C yielded a self-cleavage of 0.1. Work on G42A G53U yielded a self-cleavage of 0.19. Work on G45A U12C yielded a self-cleavage of 0.09. For G45A U12G, the self-cleavage was 0.07. Work on G45A U12A yielded a self-cleavage of 0.09. G42A G47U showed a self-cleavage of 0.07. G42A G47A showed a self-cleavage of 0.08. Variant G42A G47C has a self-cleavage of 0.07. With G44U U24C the self-cleavage was 0.15. In the case of G44U U24A, the self-cleavage is reported as 0.09. Variant G44U U24G has a self-cleavage of 0.04. With G42U U37A the self-cleavage was 0.09. For G42U U37C, the self-cleavage was 0.11. Variant G42U U37G has a self-cleavage of 0.15. G42C G44A showed a self-cleavage of 0.24. Variant G42C G44C has a self-cleavage of 0.19. Variant G42C G44U has a self-cleavage of 0.11. In the case of G42U G44U, the self-cleavage is reported as 0.15. With G42U G44C the self-cleavage was 0.26. In the case of G42U G44A, the self-cleavage is reported as 0.35. Work on G45A G48C yielded a self-cleavage of 0.04. With G45A G48A the self-cleavage was 0.06. For G45A G48U, the self-cleavage was 0.05. In the case of G44A U18G, the self-cleavage is reported as 0.63. With G44A U18C the self-cleavage was 0.83. Work on G44A U18A yielded a self-cleavage of 0.84. With G44U U12C the self-cleavage was 0.43. G44U U12G gave a self-cleavage of 0.15. Work on G44U U12A yielded a self-cleavage of 0.11. In the case of G42C U24A, the self-cleavage is reported as 0.05. In the case of G42C U24G, the self-cleavage is reported as 0.02. With G42C U24C the self-cleavage was 0.05. With G42C G51C the self-cleavage was 0.06. With G42C G51A the self-cleavage was 0.08. G42C G51U showed a self-cleavage of 0.06. G45C G51C showed a self-cleavage of 0.05. With G45C G51U the self-cleavage was 0.05. Variant G45C G51A has a self-cleavage of 0.06. G42A G51U showed a self-cleavage of 0.1. In the case of G42A G51A, the self-cleavage is reported as 0.28. With G42A G51C the self-cleavage was 0.06. G42A G44A gave a self-cleavage of 0.5. With G42A G44C the self-cleavage was 0.57. G42A G44U gave a self-cleavage of 0.31. Work on G42C G54C yielded a self-cleavage of 0.3. Work on G42C G54U yielded a self-cleavage of 0.43. G42C G54A gave a self-cleavage of 0.26. G45A G54U showed a self-cleavage of 0.34. In the case of G45A G54C, the self-cleavage is reported as 0.1. G45A G54A showed a self-cleavage of 0.15. Work on G44A G48U yielded a self-cleavage of 0.06. With G44A G48A the self-cleavage was 0.07. G44A G48C gave a self-cleavage of 0.06. G44U G53A showed a self-cleavage of 0.75. With G44U G53C the self-cleavage was 0.08. Work on G44U G53U yielded a self-cleavage of 0.3. G44A G54C showed a self-cleavage of 0.93. For G44A G54U, the self-cleavage was 0.94. G44A G54A showed a self-cleavage of 0.92. Work on G44U G48A yielded a self-cleavage of 0.06. Variant G44U G48C has a self-cleavage of 0.07. For G44U G48U, the self-cleavage was 0.07. G45C G49U showed a self-cleavage of 0.03. G45C G49A gave a self-cleavage of 0.04. With G45C G49C the self-cleavage was 0.04. In the case of G44C G47A, the self-cleavage is reported as 0.19. G44C G47U gave a self-cleavage of 0.16. Variant G44C G47C has a self-cleavage of 0.11. With G45C G54A the self-cleavage was 0.08. Work on G44C G45A yielded a self-cleavage of 0.14. Variant G44C G45C has a self-cleavage of 0.08. G44C G45U showed a self-cleavage of 0.07. For G44C U12A, the self-cleavage was 0.4. Work on G44C U12G yielded a self-cleavage of 0.08. For G44C U12C, the self-cleavage was 0.31. In the case of G42A G54A, the self-cleavage is reported as 0.76. G42A G54U gave a self-cleavage of 0.8. Work on G42A G54C yielded a self-cleavage of 0.82. In the case of G42A G45U, the self-cleavage is reported as 0.05. In the case of G42A G45A, the self-cleavage is reported as 0.08. G42A G45C showed a self-cleavage of 0.05. Work on A41U U24A yielded a self-cleavage of 0.22. In the case of A41U U24G, the self-cleavage is reported as 0.02. A41U U24C showed a self-cleavage of 0.27. G44A gave a self-cleavage of 0.97. Work on G44C yielded a self-cleavage of 0.98. Variant G44U has a self-cleavage of 0.93. A41U U37C gave a self-cleavage of 1.03. For A41U U37G, the self-cleavage was 1.02. A41U U37A gave a self-cleavage of 0.98. Work on G42U G48A yielded a self-cleavage of 0.03. Variant G42U G48U has a self-cleavage of 0.03. Work on G42U G48C yielded a self-cleavage of 0.03. Work on G44C G54C yielded a self-cleavage of 0.92. Variant G44C G54U has a self-cleavage of 0.92. G44C G54A showed a self-cleavage of 0.89. Work on G45C G48C yielded a self-cleavage of 0.04. G45C G48U gave a self-cleavage of 0.02. Variant G45C G48A has a self-cleavage of 0.03. For G44A G53A, the self-cleavage was 0.83. G44A G53U gave a self-cleavage of 0.47. With G44A G53C the self-cleavage was 0.1. A41U G50U showed a self-cleavage of 1.03. For G42U G47A, the self-cleavage was 0.05. Work on G42U G47C yielded a self-cleavage of 0.02. For G42U G47U, the self-cleavage was 0.03. In the case of G44C U18A, the self-cleavage is reported as 0.88. Work on G44C U18C yielded a self-cleavage of 0.83. Work on G44C U18G yielded a self-cleavage of 0.64. In the case of G42U G54U, the self-cleavage is reported as 0.37. Work on G42U G54A yielded a self-cleavage of 0.14. For G42U G54C, the self-cleavage was 0.15. In the case of G42U G53C, the self-cleavage is reported as 0.05. Work on G42U G53A yielded a self-cleavage of 0.1. For G42U G53U, the self-cleavage was 0.08.

Source: the RNAGym collection of RNA variant scans (doi:10.1002/anie.201605470)
